Measurements from different studies.
Each line is one published result; the experiments were not run side by side.
Target: Rho-associated protein kinase 1 (ROCK1, Homo sapiens, UniProt Q13464)

CCCOc1ccc([C@H]2[C@H](C(=O)O)[C@@H](c3ccc4c(c3)OCO4)CN2CC(=O)Nc2c(CC)cccc2CC)cc1 — remaining binding (cell-free assay, competition with immobilised ligand; 1 µM): 65%
CCN1CCN(Cc2ccc(C(=O)Nc3ccc(C)c(Oc4ccc5c(c4)CC(=O)N5)c3)cc2C(F)(F)F)CC1 — remaining binding (binding, competition with immobilised ligand; 1 µM): 69%
C[C@H]1CCN(c2nccc(-c3cnn4ncccc34)n2)C1 — remaining binding (binding; 1 µM): 81%
O=C(NCC1CCOCC1)c1n[nH]cc1NC(=O)c1c(F)cccc1F — remaining binding (binding, competition with immobilised ligand; 1 µM): 83%
Cc1c(C(=O)O)cc(-c2ccc(C3CCNCC3)cc2)c2ccc(-c3ccc(C(F)(F)F)cc3)cc12 — remaining binding (binding, competition with immobilised ligand; 1 µM): 100%
O=C(c1ccc(Nc2ncc(Cl)c(-c3cc4ccccc4s3)n2)cc1)N1CCC(N2CCCC2)CC1 — remaining binding (binding, competition with immobilised ligand; 1 µM): 4.5%
N[C@H]1CCN(c2nccc(-c3cnn4ncccc34)n2)C1 — remaining binding (binding; 1 µM): 73%
Cc1c(NC(=O)c2cc(C(N)=O)nc3cc(F)ccc23)c(C(F)(F)F)nn1Cc1ccc(C#N)cc1 — remaining binding (cell-free assay, competition with immobilised ligand; 1 µM): 97%
CC1CCCN1c1nccc(-c2cnn3ncccc23)n1 (stereo not shown) — remaining binding (binding; 1 µM): 100%
Nc1ncc2c(n1)-c1c([nH]c3ccc(C#CC4CC4)cc13)CCCC2 — remaining binding (binding, competition with immobilised ligand; 1 µM): 100%
CNC(=O)[C@@H]1CC[C@@H](n2c(-c3ccc4cnccc4c3)nc3ccc(C(=O)NCc4cccc(C(N)=O)c4)cc32)C1 — remaining binding (binding, competition with immobilised ligand; 1 µM): 100%
CC(C)CC(=O)N1CCc2nc(-c3ccc(Br)cc3)nc(N(C)Cc3ccccc3)c2C1 — remaining binding (cell-free assay, competition with immobilised ligand; 0.1 µM): 78%
F[C@@H]1CCN(c2nccc(-c3cnn4ncccc34)n2)C1 — remaining binding (binding; 1 µM): 100%
COc1cnc(Nc2cccc(S(N)(=O)=O)c2)nc1N1CCN(c2ccccc2)CC1 — remaining binding (binding, competition with immobilised ligand; 1 µM): 78%
CS(=O)(=O)c1cc(C2(NC(=O)c3cncc4c3cnn4-c3ccc(F)cc3)CC2)ccn1 — remaining binding (cell-free assay, competition with immobilised ligand; 1 µM): 79%
O=C(c1ccc(Nc2nccc(-c3cc4ccccc4s3)n2)cc1)N1CCC(N2CCCC2)CC1 — remaining binding (binding, competition with immobilised ligand; 1 µM): 7.4%
c1cncc(-c2cccc(Nc3nccc(NC4CCCCC4)n3)c2)c1 — remaining binding (binding, competition with immobilised ligand; 10 µM): 10%
CN(C)c1ncc(F)c(-c2cnn3ncccc23)n1 — remaining binding (binding; 1 µM): 100%
O=C(O)c1cc(-c2ccc(C3CCNCC3)cc2)c2ccc(-c3ccc(C(F)(F)F)cc3)cc2c1 — remaining binding (cell-free assay, competition with immobilised ligand; 1 µM): 100%
O=C(NCCCN1CCOCC1)c1ccc(Nc2nccc(-c3cc4ccccc4s3)n2)cc1 — remaining binding (binding, competition with immobilised ligand; 1 µM): 54%
CC(=O)c1c(NS(C)(=O)=O)c2cc(-c3ccc(Cl)cc3)c(-c3ccc(Cl)cc3Cl)nc2n(C)c1=O — remaining binding (cell-free assay, competition with immobilised ligand; 1 µM): 85%
CN(c1nccc(-c2cnn3ncccc23)n1)C1CC1 — remaining binding (binding; 1 µM): 100%
